Data on twelve molecules can be found in ChEMBL document CHEMBL4138155, “Design, synthesis and biochemical evaluation of novel multi-target inhibitors as potential anti-Parkinson agents” (Eur J Med Chem, 2018).

Each structure is given as a SMILES string.

The target of experiment [1] is Cholinesterase (Equus caballus) (UniProt P81908). Put plainly: Inhibition of horse serum BuChE at 3 uM using butyrylthiocholine iodide as substrate preincubated for 15 mins followed by substrate addition measured after 10 mins by spectrophotometry based-Ellman's method.
Experiment [2] can be described thus: Antioxidant activity assessed as ABTS radical scavenging activity measured after 12 to 16 hrs. In kind it is functional. The method, boiled down:
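ABTS radical cation generated from 7 mM ABTS with 2.45 mM potassium persulphate, 12-16 h dark at room temperature, then diluted with methanol to A734 0.700 ± 0.02. Sample mixed with ABTS solution, 30 min at room temperature, absorbance read at 734 nm. IC50 = concentration scavenging 50% of radicals; trolox reference.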

Experiment [3] can be described thus: Antioxidant activity assessed as ferric ion reducing activity using Fe3+-TPTZ after 30 mins by FRAP assay. In kind it is functional. In outline: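 FRAP reagent: acetate buffer (0.3 M, pH 3.6), TPTZ (10 mM) in 40 mM HCl and FeCl3 (20 mM), 10:1:1 v/v/v. Sample added, 30 min at room temperature, absorbance at 593 nm. Expressed as EC50.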
Experiment [4] has as its target T1, Amine oxidase [flavin-containing] B (Homo sapiens, UniProt P27338).
T1 sequence (P27338 whole entry): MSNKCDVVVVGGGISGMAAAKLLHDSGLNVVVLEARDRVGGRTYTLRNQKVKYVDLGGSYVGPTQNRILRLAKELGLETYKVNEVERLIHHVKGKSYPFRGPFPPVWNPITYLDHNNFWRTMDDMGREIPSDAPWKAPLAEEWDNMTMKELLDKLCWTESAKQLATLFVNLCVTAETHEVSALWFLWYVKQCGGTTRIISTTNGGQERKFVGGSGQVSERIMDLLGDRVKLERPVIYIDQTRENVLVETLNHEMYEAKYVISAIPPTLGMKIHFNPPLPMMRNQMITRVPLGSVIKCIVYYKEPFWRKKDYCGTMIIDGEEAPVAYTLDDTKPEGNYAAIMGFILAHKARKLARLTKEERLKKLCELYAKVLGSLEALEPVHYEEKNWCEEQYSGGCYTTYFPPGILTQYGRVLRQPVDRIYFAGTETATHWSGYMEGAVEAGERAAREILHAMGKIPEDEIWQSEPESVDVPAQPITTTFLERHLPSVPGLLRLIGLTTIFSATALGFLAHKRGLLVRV

In experiment [5] the target is T2, Amine oxidase [flavin-containing] A (Homo sapiens, UniProt P21397).
T2 sequence (P21397 whole entry): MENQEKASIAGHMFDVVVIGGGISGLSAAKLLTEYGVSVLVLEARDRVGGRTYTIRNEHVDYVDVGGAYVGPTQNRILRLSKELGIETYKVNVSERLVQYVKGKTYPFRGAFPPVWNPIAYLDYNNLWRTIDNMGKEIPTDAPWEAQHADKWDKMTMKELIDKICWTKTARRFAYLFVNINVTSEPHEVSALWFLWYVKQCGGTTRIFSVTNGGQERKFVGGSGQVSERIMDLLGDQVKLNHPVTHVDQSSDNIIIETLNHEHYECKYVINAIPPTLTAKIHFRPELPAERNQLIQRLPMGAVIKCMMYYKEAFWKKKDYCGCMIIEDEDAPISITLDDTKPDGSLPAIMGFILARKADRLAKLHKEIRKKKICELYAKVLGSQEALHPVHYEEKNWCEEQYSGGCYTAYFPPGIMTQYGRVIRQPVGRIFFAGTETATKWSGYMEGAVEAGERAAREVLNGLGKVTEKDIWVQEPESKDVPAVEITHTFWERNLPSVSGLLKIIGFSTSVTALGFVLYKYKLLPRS
Briefly: Inhibition of recombinant human MAO-A using kynuramine as substrate after 20 mins by fluorescence assay.

Experiment [6] in a line: Antioxidant activity assessed as cupric ion reducing activity after 30 mins by CUPRAC assay. In kind it is functional. In outline: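 Sample mixed with CuCl2 (10 mM), neocuproine (7.5 mM) and NH4Ac buffer (1 M, pH 7.0) stock reagents; blank lacks CuCl2. Absorbance at 450 nm after 30 min at room temperature, blank subtracted. Expressed as EC50.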
Experiment [7] can be described thus: Antioxidant activity assessed as total antioxidant capacity after 90 mins by phosphomolybdenum method. In kind it is functional. In outline:
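Sample combined with reagent of 0.6 M sulphuric acid, 28 mM sodium phosphate and 4 mM ammonium molybdate; heated 90 min at 95 °C, absorbance at 695 nm. EC50 = concentration giving absorbance 0.5; trolox as reference.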

A short description of experiment [8]: Antioxidant activity assessed as DPPH radical scavenging activity after 30 mins. It counts as functional. In outline:
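Sample added to 0.004% DPPH in methanol, kept 30 min in the dark at room temperature, absorbance read at 517 nm. IC50 taken as the concentration scavenging 50% of DPPH radicals; trolox as reference.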
In general terms: Loss of DPPH colour is used to gauge radical scavenging.

Cholinesterase (Equus caballus), sequence (P81908 whole entry): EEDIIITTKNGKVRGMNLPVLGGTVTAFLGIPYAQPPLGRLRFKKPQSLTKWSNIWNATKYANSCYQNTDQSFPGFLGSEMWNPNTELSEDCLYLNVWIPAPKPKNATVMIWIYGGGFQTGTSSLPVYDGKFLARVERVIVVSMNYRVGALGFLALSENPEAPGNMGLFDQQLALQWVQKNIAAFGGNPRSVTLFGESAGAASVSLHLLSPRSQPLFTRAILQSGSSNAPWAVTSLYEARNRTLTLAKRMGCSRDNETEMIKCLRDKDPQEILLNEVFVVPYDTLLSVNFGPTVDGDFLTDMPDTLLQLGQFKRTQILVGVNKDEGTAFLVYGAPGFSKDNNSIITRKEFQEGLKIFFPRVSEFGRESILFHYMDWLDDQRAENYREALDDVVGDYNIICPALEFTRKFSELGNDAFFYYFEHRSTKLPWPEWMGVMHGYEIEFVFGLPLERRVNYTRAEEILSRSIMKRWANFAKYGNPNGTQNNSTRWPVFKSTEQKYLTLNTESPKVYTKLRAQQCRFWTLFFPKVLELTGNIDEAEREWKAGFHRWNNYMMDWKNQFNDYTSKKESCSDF

The term inhibition denotes how much of the control response was suppressed. Higher therefore signals a response far below the control. By IC50 is commonly meant the concentration that inhibits the measured activity by half. One may read the EC50 as the concentration at which the effect is half-maximal. As for `CCCCCC/C(C)=N\Nc1nc(-c2cccc([N+](=O)[O-])c2)cs1`, the inhibition in experiment [1] is 9.54%. The IC50 in experiment [2] came out at 1110 µM; in experiment [4] it was 0.626 µM; in experiment [5], 10.9 µM; in experiment [8], 1150 µM. Moreover, the EC50 in experiment [3] is 390 µM; in experiment [6], 530 µM; in experiment [7], 1240 µM.
`O=[N+]([O-])c1cccc(-c2csc(NN=C3CCCCC3)n2)c1` came in with an inhibition in experiment [1] of 8.41%. Besides, the half-maximal inhibitory concentration (IC50) in experiment [2] is 1100 µM; in experiment [4] it was 0.047 µM; in experiment [5], 2.56 µM; in experiment [8] it was 1200 µM. In addition, the EC50 in experiment [3] came to 330 µM; in experiment [6] it was 320 µM; in experiment [7], 1430 µM.
`Cc1c(C)c2c(c(C)c1O)CCC(C)(C(=O)O)O2` (stereo unspecified) [TROLOX]: the IC50 in experiment [2] worked out at 660 µM; in experiment [8] it was 400 µM. In addition, the results for the 50% effective concentration (EC50) in experiment [3], in experiment [6] and in experiment [7] were 160 µM, 240 µM and 1130 µM, respectively.
`CC/C(C)=N\Nc1nc(-c2cccc([N+](=O)[O-])c2)cs1`: the inhibition in experiment [1] is 12.1%. For the same molecule, the 50% inhibitory concentration (IC50) worked out at 1040 µM in experiment [2], 0.351 µM in experiment [4], 20.5 µM in experiment [5] and 1180 µM in experiment [8]. The half-maximal effective concentration (EC50) in experiment [3] was determined as 420 µM; in experiment [6] it was 580 µM; in experiment [7], 1650 µM.
On to `O=[N+]([O-])c1cccc(-c2csc(NN=C3CCCCCCC3)n2)c1`, for which the inhibition in experiment [1] turned out to be 7.64%. Also, the IC50 in experiment [2] came to 1090 µM; in experiment [4] it was 0.01 µM; in experiment [5], 1.82 µM; in experiment [8] it was 1280 µM. Moreover, the 50% effective concentration (EC50) was 390 µM in experiment [3], 440 µM in experiment [6] and 1220 µM in experiment [7].
`CCCC/C(CC)=N\Nc1nc(-c2cccc([N+](=O)[O-])c2)cs1`: the inhibition in experiment [1] stood at 10%. In addition, the half-inhibitory concentration (IC50) was found to be 1040 µM in experiment [2], 0.182 µM in experiment [4], 6.03 µM in experiment [5] and 1260 µM in experiment [8]. In addition, the EC50 in experiment [3] is 410 µM; in experiment [6], 550 µM; in experiment [7], 1560 µM.
In turn, `CCCC/C(C)=N\Nc1nc(-c2cccc([N+](=O)[O-])c2)cs1` had an inhibition in experiment [1] of 11.3%. Moreover, the IC50 in experiment [2] was determined as 1060 µM; in experiment [4], 0.118 µM; in experiment [5], 6.33 µM; in experiment [8] it was 1180 µM. Besides, the EC50 is 370 µM in experiment [3], 520 µM in experiment [6] and 1460 µM in experiment [7].
For `C=CCC/C(C)=N\Nc1nc(-c2cccc([N+](=O)[O-])c2)cs1`, the inhibition in experiment [1] came out at 6.35%. Also, the 50% inhibitory concentration (IC50) in experiment [2] came out at 1040 µM; in experiment [4] it was 0.101 µM; in experiment [5] it was 3.99 µM; in experiment [8] it was 1210 µM. Also, the EC50 is 330 µM in experiment [3], 460 µM in experiment [6] and 1150 µM in experiment [7].
In turn, `C/C(=N/Nc1nc(-c2cccc([N+](=O)[O-])c2)cs1)C1CCCCC1` had an inhibition in experiment [1] of 6.22%. The IC50 came to 1050 µM in experiment [2], 0.0072 µM in experiment [4], 29.1 µM in experiment [5] and 1350 µM in experiment [8]. The EC50 in experiment [3] amounted to 670 µM; in experiment [6] it was 610 µM; in experiment [7] it was 1190 µM.
On to `CCC/C(C)=N\Nc1nc(-c2cccc([N+](=O)[O-])c2)cs1`, for which the inhibition in experiment [1] was 5.16%. Moreover, the IC50 in experiment [2] was 1040 µM; in experiment [4], 0.055 µM; in experiment [5], 38 µM; in experiment [8] it was 1200 µM. Moreover, the EC50 turned out to be 450 µM in experiment [3], 550 µM in experiment [6] and 1200 µM in experiment [7].
`C/C(CC(C)C)=N/Nc1nc(-c2cccc([N+](=O)[O-])c2)cs1` had an inhibition in experiment [1] of 8.98%. In addition, the IC50 stood at 1050 µM in experiment [2], 0.012 µM in experiment [4], 4.41 µM in experiment [5] and 1350 µM in experiment [8]. For the same molecule, the EC50 was found to be 420 µM in experiment [3], 570 µM in experiment [6] and 1130 µM in experiment [7].
As for `COc1ccc2c3c1O[C@H]1C[C@@H](O)C=C[C@@]31CCN(C)C2`, the inhibition in experiment [1] was 13.6%.
